# Results collected from several papers.
# Compare with care: the assays were run in different laboratories.
# PKN1: Serine/threonine-protein kinase N1 (PKN1, Homo sapiens, UniProt Q16512)
# NUAK2: NUAK family SNF1-like kinase 2 (NUAK2, Homo sapiens, UniProt Q9H093)
# CTSV: Cathepsin L2 (CTSV, Homo sapiens, UniProt O60911)
SMILES,target,assay,setting,endpoint,result
COc1ccc2c(c[n+](C)c3c4cc5c(cc4ccc23)OCO5)c1OC,PKN1,"enzyme activity, inhibitor",1 µM,activity vs control,86%
Nc1ncc(-c2nc(N3CCOCC3)nc(N3CCOCC3)n2)c(C(F)F)n1,"Ribosomal protein S6 kinase alpha-6, N-terminal kinase domain (RPS6KA6, Homo sapiens, UniProt Q9UK32)","binding, competition with immobilised ligand",10 µM,remaining binding,48%
Cc1nn(C)cc1-c1nc2c(N3CCN(Cc4ccc(Cl)cc4)CC3)c(Cl)cnc2[nH]1,NUAK2,"binding, competition with immobilised ligand",1 µM,remaining binding,32%
CC(C)C[C@H](NC(=O)[C@H]1O[C@@H]1C(=O)O)C(=O)NCCCCN=C(N)N,CTSV,"enzyme activity, inhibitor",50 nM,inhibition,57%
COC[C@H]1OC(=O)c2coc3c2[C@@]1(C)C1=C(C3=O)[C@@H]2CCC(=O)[C@@]2(C)C[C@H]1OC(C)=O,PKN1,"enzyme activity, inhibitor",1 µM,activity vs control,111%
N=C(N)c1ccc2cc(OC(=O)c3ccc(N=C(N)N)cc3)ccc2c1,CTSV,"enzyme activity, inhibitor",10 µM,inhibition,27%
COc1ncccc1-c1cnn2ccc(N3CCN(C(=O)OC(C)C)CC3)nc12,NUAK2,"binding, competition with immobilised ligand",1 µM,remaining binding,100%
O=c1[nH]c2ccccc2n1C1CCN(Cc2ccc(-c3nc4cc5nc[nH]c5cc4nc3-c3ccccc3)cc2)CC1,PKN1,"enzyme activity, inhibitor",1 µM,activity vs control,77%
CN(C)C(=O)COC(=O)Cc1ccc(OC(=O)c2ccc(NC(=N)N)cc2)cc1,"Matrix metalloproteinase-9 (MMP9, Homo sapiens, UniProt P14780, Q279R)","enzyme activity, inhibitor",10 µM,inhibition,8%
